# From PubChem
# APOBEC3A inh: APOBEC3A ssDNA deaminase inhibitors, primary screen, selectivity assay for APOBEC3G inhibitor project, biochemical, FAM/TAMRA oligo cleavage fluorescence. DNA dC->dU-editing enzyme APOBEC-3A (Homo sapiens), P31941. recombinant A3A, FAM/TAMRA ssDNA deamination fluorescence. inhibition, % at 20 µM. 330,000 compounds, 0.41% hits. AID 493011, 2011;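 active = at least 40% inhibition at 20 µM here, with at most 30% in a related deaminase screen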;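 also: plate controls were A3A with DMSO for no effect and wells lacking A3A enzyme for full effect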
# p-CIP stab down: p/CIP-EGFP fusion destabilizers, primary screen, fluorescence, F442A cells; Q05BA5; 16 h; decrease of EGFP signal, % at 10 µM; 290,000 compounds, 0.01% hits; AID 1984, 2009;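 active = EGFP signal decrease of at least 30% at 10 µM or well 3 SD below plate mean, unless failing retest; inactive = the rest, including hits failing retest or dose response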
# TbMetRS inhib: T. brucei MetRS inhibitors, primary screen, biochemical, luminescence | methionyl-tRNA synthetase (Trypanosoma brucei brucei) | purified T. brucei MetRS, ATP depletion, Kinase-Glo luminescence | inhibition, % at 11.9 µM | 360,000 compounds, 0.4% hits;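 active = inhibition above a per-plate cutoff of the control wells' mean inhibition plus 3 SD, cut at about 5.5% in these data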;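 also: 0% = DMSO wells median and 100% = median of wells with control inhibitor compound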
#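 Material: parasite MetRS enzyme / Replication: singlicate, one well per compound / Signal: luminescence of leftover ATP / Schedule: 2 h aminoacylation at 25 °C after 15 min preincubation / Medium: HEPES-MgCl2-KCl buffer plus DTT, spermine, BSA, pyrophosphatase / Doses: 11.9 µM single point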
# PHOSPHO1 inh: PubChem AID 1565; recombinant PHOSPHO1, absorbance phosphatase assay; inhibition, % at 13.3 µM; 290,000 compounds, 1.1% hits; in the data active = inhibition above about 60%
# APOBEC3G inh: APOBEC3G DNA deaminase inhibitors, primary screen, biochemical, fluorescence, single-stranded DNA substrate, uHTS; DNA dC->dU-editing enzyme APOBEC-3G (Homo sapiens), Q9HC16; recombinant A3G, ssDNA deamination FAM/TAMRA fluorescence; inhibition, % at 20 µM; 330,000 compounds, 0.28% hits; AID 493012, 2011;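 active = inhibition of at least 40% at 20 µM, with no more than 30% in the related APOBEC3A deaminase screen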;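 also: plate controls were DMSO wells with A3G for no effect and wells lacking A3G enzyme for full effect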
# * hit, by the source's call; nt = no result shown. An excerpt weighted towards active compounds, which were near 1.8% of everything screened.
SMILES,APOBEC3A inh,p-CIP stab down,TbMetRS inhib,PHOSPHO1 inh,APOBEC3G inh
Cc1c(Cl)c(-c2n[nH]c(=S)n2Cc2ccco2)nn1C,1,-7,-1,80*,32
Cc1oc(-c2ccccc2F)nc1CSCC(=O)NC1CCC(C)CC1 (stereo not given),-1,11,0,29,-4
O=C(O)CCC(=O)Nc1ccc(Oc2ncnc3cc(Cl)ccc23)nc1,7,1,0,32,-1
Cc1cccc(NC(=O)C(C)OC(=O)CNC(=O)C2CCCCC2)c1 (stereo not given),nt,nt,0,nt,nt
Brc1ccc2[nH]c3c(c2c1)CCC3,-5,-24,0,30,-10
Cc1cccc(NC(=O)C(c2cccc([N+](=O)[O-])c2)N2CCCCC2)c1 (stereo not given),-6,6,0,47,-8
CCOC(=O)COc1ccc(S(=O)(=O)NCC2CCCO2)cc1 (stereo not given),-1,-4,0,197*,-8
CCOC(=O)[C@]12CCC=C1N(Cc1ccc3c(c1)OCO3)C(=O)[C@H](CC(=O)N1CCSCC1)C2,nt,nt,-1,nt,nt
Cc1ccc(C(=O)N2CCC(n3nccc3NC(=O)C3CCOC3)CC2)cc1 (stereo not given),-4,12,0,13,-6
COc1ccc(S(=O)(=O)NCC2CCCN(C(=O)CCC(F)(F)F)C2)cc1 (stereo not given),-3,-8,-1,14,-7
Cc1ccc(-c2nnc(N3CCCCC3)c3ccccc23)cc1S(=O)(=O)N(C)C,-2,-28,0,0,-2
Cc1nn(-c2nnc(C)c(=O)[nH]2)c(C)c1SCC(=O)Nc1ccc(C(C)C)cc1,-1,5,-1,62*,-3
Cc1ccc(NC2=C(C(=O)c3ccccc3)N(C)S(=O)(=O)c3ccccc32)cc1,3,3,0,13,2
Oc1c(C=Nc2ccccc2Cl)[nH]c2ccccc12,1,-15,0,63*,1
Cc1cc2c(c(=O)n1C1CC1)C(c1cccc(Cl)c1)C(C#N)=C(N)O2 (stereo not given),-4,8,63*,2,-6
CN1c2ccccc2C(C)(C)C12CCCC(=O)N2 (stereo not given),-22,5,0,87*,1
C=CCn1c(SCC(=O)N2CCN(CCO)CC2)nc2sc3c(c2c1=O)CCC3,-2,-11,0,33,-1
O=c1cc(CSc2nc3ccccc3c(=O)[nH]2)c2ccc(O)cc2o1,nt,4,3,60*,nt
NC(=O)C1CCN(c2nc(-c3ccc4c(c3)OCCO4)cs2)CC1,-6,nt,nt,nt,-8
CN1CCN(C(=O)C(N)Cc2ccccc2)CC1 (stereo not given),0,-3,0,63*,-5
Cc1ccc(C(=O)NC2CCN(CC(=O)Nc3ccccc3Cl)CC2)cc1,-3,-1,0,29,-5
Cc1nc(CS(=O)(=O)c2ccc(Cl)cc2)cc(Sc2ccccc2Cl)n1,4,-13,-1,10,-3
COc1cccc(C(=O)C[n+]2ccccc2/C=N/O)c1,1,-2,0,-15,-8
COc1ccc(C(=O)Nc2ccc(C3CC3(Cl)Cl)cc2)cc1 (stereo not given),5,-3,1,71*,1
Cc1ccc(S(=O)(=O)NN=Cc2ccco2)cc1,nt,nt,0,nt,nt
SMILES,APOBEC3A inh,p-CIP stab down,TbMetRS inhib,PHOSPHO1 inh,APOBEC3G inh
Cn1cnnc1Sc1nc2ccccc2nc1NS(=O)(=O)c1ccccc1,-1,-14,0,62*,7
CCN(CC(=O)NCc1cccs1)C(=O)c1ccc(Cl)c(Cl)c1,-6,nt,0,nt,-6
CCn1c(NN)nc2sc3c(c2c1=O)CCC3,1,-9,0,86*,4
COc1cc(CCC(=O)N2CCN(c3ccccc3)CC2)cc(OC)c1OC,-4,-1,0,20,-13
N#Cc1ccccc1NC(=O)COC(=O)/C=C/c1cn(-c2ccccc2)nc1-c1ccc(Cl)cc1,nt,-9,0,60*,nt
O=c1[nH]c(SCc2ccccc2F)nc2ccccc12,2,2,1,37,-1
COc1ccc(CNC(=S)N/N=C/c2ccncc2)cc1,-1,-7,0,-4,-4
Cc1ccsc1C(=O)OCC(=O)N1CCN(C(=O)c2ccco2)CC1,-3,4,-1,63*,-3
CCOC(=O)CC(=O)CSc1ccc2nnc(-c3ccc(C)cc3)n2n1,10,-6,-1,68*,-7
O=C(COc1ccc(Cl)cc1Cl)NNC(=S)Nc1ccc(F)cc1,-4,-3,0,71*,-3
Cc1noc(C)c1COC(=O)c1ccc2c(c1)S(=O)(=O)c1ccccc1C2=O,-1,-5,0,82*,-5
O=C1CC(Sc2nnc(-c3ccccc3O)o2)C(=O)N1c1ccccc1 (stereo not given),-3,8,0,95*,-2
COCC(C)n1c(C)cc(C(=O)CSc2nnc(Nc3ccccc3F)s2)c1C (stereo not given),4,10,-1,80*,-3
CC(c1ccccc1)C(NC(=O)OCC1c2ccccc2-c2ccccc21)C(=O)O (stereo not given),-3,nt,0,nt,-13
COc1ccc2c(C)cc3nncn3c2c1,1,50,0,32,2
COc1ccccc1/C=C/CN1CCC(n2nccc2NC(=O)C2CC2)CC1,0,1,0,63*,-3
O=C(c1ccco1)N1CCN(C(=O)c2ccccc2NS(=O)(=O)c2ccc(F)cc2)CC1,-2,12,0,-4,-2
COc1ccccc1-c1nnc2n1N=C(C)CS2,4,-16,0,74*,1
Cc1ccc2c(c1)c(CC(=O)Nc1ccc(F)cc1)c(C(=O)O)n2C,-4,-4,0,13,-7
COc1cccc(CN2CCNC(=O)C2CC(=O)N(C)C2CCOCC2)c1OC (stereo not given),-1,-18,0,66*,-9
Cc1cc(C(=O)CSc2nnc(-c3ccc(OC(F)F)cc3)o2)c(C)n1Cc1cccs1,-3,4,0,94*,-2
Cc1nc2nc[nH]c2cc1Br,-3,-9,0,-2,-6
COc1cccc(N2CC(=O)N(c3cccc(OC)c3)CC2=O)c1,-1,-4,-1,60*,-9
Cc1ccc(NC(=O)CN2C(=O)N/C(=C\c3cccn3-c3cccc(C(=O)O)c3)C2=O)cc1,95,12,1,-27,56
CC(C)C(=O)Nc1sc2c(c1-c1nc3ccccc3[nH]1)CCCC2,2,2,0,104*,1
COc1ccccc1Nc1n[nH]c(=S)s1,-1,17,0,52,57*
COC(=O)c1ccc(CN2C(=O)NC3(CCCCC3C)C2=O)o1 (stereo not given),8,3,-1,70*,-1
